Among the data in ChEMBL document CHEMBL1151755, “Crystal structure of the peroxisome proliferator-activated receptor gamma (PPARgamma) ligand binding domain complexed with a novel partial agonist: a new region of the hydrophobic pocket could be exploited for drug design” (J Med Chem, 2008) are Efficacy and EC50 values, retold here.

For experiment [1], the target named is T1, Peroxisome proliferator-activated receptor alpha (Mus musculus) (UniProt P23204).
T1 sequence (whole entry): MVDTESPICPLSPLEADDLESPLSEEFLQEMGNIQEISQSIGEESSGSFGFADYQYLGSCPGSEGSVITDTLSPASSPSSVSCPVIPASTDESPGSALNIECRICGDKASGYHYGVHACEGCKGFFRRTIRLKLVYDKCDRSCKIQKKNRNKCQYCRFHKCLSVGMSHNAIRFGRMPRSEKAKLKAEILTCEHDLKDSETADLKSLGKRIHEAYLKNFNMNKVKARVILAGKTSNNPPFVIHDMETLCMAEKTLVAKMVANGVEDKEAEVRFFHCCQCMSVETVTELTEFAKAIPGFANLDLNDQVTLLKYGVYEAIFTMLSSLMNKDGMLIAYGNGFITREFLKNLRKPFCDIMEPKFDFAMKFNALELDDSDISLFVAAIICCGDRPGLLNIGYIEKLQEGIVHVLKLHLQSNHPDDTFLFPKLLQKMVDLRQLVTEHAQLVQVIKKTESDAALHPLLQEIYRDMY
The experiment can be described thus: Agonist activity at mouse PPARalpha ligand binding domain expressed in human Hep G2 cells co-transfected with Gal4-DBD by luciferase reporter gene assay relative to Wy 14,643. It counts as cell-based. The settings on record: HepG2. The procedure, abridged: (§1)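 HepG2 cells received the Gal4-receptor LBD construct (50 ng), pGal4UAS-luciferase (100 ng) and pCMVβ (300 ng) by calcium phosphate coprecipitation for 4 h. They were then treated in serum-free DMEM/F-12 with ligand or 0.1% ethanol for 20 h. Luciferase was normalized to β-galactosidase, and efficacy was expressed as percent of the Wy 14,643 maximum (100%). Values are mean ± SEM of 3–5 experiments in triplicate.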
For orientation: A reporter such as luciferase makes a cellular process visible.

In experiment [2] the target is T2, Peroxisome proliferator-activated receptor alpha (Homo sapiens) (UniProt Q07869).
T2 sequence (whole entry): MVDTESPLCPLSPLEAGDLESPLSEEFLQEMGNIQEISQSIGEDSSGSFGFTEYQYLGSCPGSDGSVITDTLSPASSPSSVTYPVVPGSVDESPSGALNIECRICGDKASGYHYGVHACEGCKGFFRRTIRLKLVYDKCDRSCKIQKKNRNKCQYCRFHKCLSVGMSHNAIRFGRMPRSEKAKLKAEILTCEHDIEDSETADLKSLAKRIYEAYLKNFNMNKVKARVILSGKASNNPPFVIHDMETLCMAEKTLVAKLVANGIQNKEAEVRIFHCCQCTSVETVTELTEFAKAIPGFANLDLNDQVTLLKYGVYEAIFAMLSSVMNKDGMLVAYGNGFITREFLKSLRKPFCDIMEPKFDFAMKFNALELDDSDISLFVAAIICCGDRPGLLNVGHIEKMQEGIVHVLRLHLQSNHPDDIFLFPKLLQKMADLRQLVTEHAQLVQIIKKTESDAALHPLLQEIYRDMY
The experiment in a line: Agonist activity at human PPARalpha ligand binding domain expressed in human Hep G2 cells co-transfected with Gal4-DBD by luciferase reporter gene assay relative to Wy 14,643. It counts as cell-based. The note with it: HepG2. The procedure, abridged:
as §1

Experiment [3] has as its target T3, Peroxisome proliferator-activated receptor alpha (Homo sapiens, UniProt Q07869).
T3 sequence (Q07869 whole entry): T2 sequence (whole entry)
The experiment in a line: Agonist activity at PPARalpha ligand binding domain expressed in human Hep G2 cells co-transfected with Gal4-DBD by luciferase reporter gene assay. It counts as cell-based, HepG2. The procedure, abridged: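 Gal4-LBD fusion vector (50 ng) was co-transfected with pGal4UAS-luciferase (100 ng) and pCMVβ β-galactosidase normalizer (300 ng) into HepG2 cells by calcium phosphate for 4 h. Cells were washed, then given serum-free DMEM/F-12 with ligand or 0.1% ethanol vehicle for 20 h. Luciferase was normalized to β-galactosidase. EC50 came from concentration-response curves, mean ± SEM of 3–5 independent experiments in triplicate.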

Experiment [4] addresses T2, Peroxisome proliferator-activated receptor alpha (Homo sapiens). The experiment can be described thus: Agonist activity at PPARalpha ligand binding domain expressed in human Hep G2 cells co-transfected with Gal4-DBD by luciferase reporter gene assay relative to Wy 14,643. The class given is cell-based. The settings on record: HepG2. The procedure, abridged:
as §1

Take `Cc1cccc(Nc2cc(Cl)nc(SCC(=O)O)n2)c1C`: the Efficacy in experiment [1] and in experiment [2] was 100% each time.
Broadly, the EC50 is the concentration needed to bring the measured effect to its halfway point. Consider `O=C(O)[C@H](Cc1ccccc1)Oc1ccc(CCc2ccccc2)cc1`, for which a half-maximal effect in experiment [3] (EC50) was put at 150 nM. Besides, the Efficacy in experiment [4] was 83%.
`O=C(O)[C@H](Cc1ccccc1)Oc1ccc(Cc2ccccc2)cc1`: the midpoint of the response in experiment [3], the EC50, lay at 11 nM. For the same compound, the Efficacy in experiment [4] turned out to be 107%.
